In PMC2714051 (European journal of medicinal chemistry, 2008):
Values after ≈ are worked out from the molar mass of the structure shown.

Columns and labels:
bovine brain tubulin = assay: [3H]colchicine binding to tubulin; settings: 1 μM drug; 1.0 μM tubulin, 5.0 μM [3H]colchicine, 10 min 37 °C
[1] = system: MCF-7 human breast cancer cells; assay: MCF-7 cell growth, sulforhodamine B; assay type: cell-based
MDA/MB-435 (breast) = assay: MTT cytotoxicity assay, MDA/MB-435; assay type: cell-based; settings: Homo sapiens, MDA-MB-435, 72 h, read-out: Cytotoxic activity IC50
Summary of the method: (§1)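 Test compounds at 0.0009–5 µg/mL were incubated with the human tumour cells for 72 h. Growth was read by the cells' reduction of yellow MTT to blue formazan.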

HCT-8 (colon) = assay: MTT cytotoxicity assay, HCT-8; assay type: cell-based; settings: Homo sapiens, HCT-8, 72 h, read-out: Cytotoxic activity IC50
Summary of the method: as §1

HL-60 (leukemia) = assay: MTT cytotoxicity assay, HL-60; assay type: cell-based; settings: Homo sapiens, HL-60, 72 h, read-out: Cytotoxic activity IC50
Summary of the method: as §1

SF-295 (glyoblastoma) = assay: MTT cytotoxicity assay, SF-295; assay type: cell-based; settings: Homo sapiens, SF-295, 72 h, read-out: Cytotoxic activity IC50
Summary of the method: as §1

| SMILES | Colchicine binding % inhibition ± SD (bovine brain tubulin) [%] | IC50 ([1]; Homo sapiens, MCF7, 48 h, read-out: MCF-7 cell growth IC50 ± SD) [nM] | IC50 (MDA/MB-435 (breast)) [µg/mL] | IC50 (HCT-8 (colon)) [µg/mL] | IC50 (HL-60 (leukemia)) [µg/mL] | Fold less active than CA4 as an inhibitor of MCF-7 cell growth ([1]; in comparison with CA4) | IC50 (SF-295 (glyoblastoma)) [µg/mL] |
| --- | --- | --- | --- | --- | --- | --- | --- |
| COc1ccc(/C=C\c2cc(OC)c(OC)c(OC)c2)cc1O [CA4, combretastatin A-4, reference compound] | 85 ± 5 | 1.4 ± 0.1 |  |  |  |  |  |
| COc1ccc(Sc2cc(OC)c(OC)c(OC)c2)cc1 [compound 1, 1,2,3-trimethoxy-5-[(4-methoxyphenyl)thio]benzene] |  |  | 0.001 (≈ 0.00326 µM) | 0.01 (≈ 0.0326 µM) | 0.001 (≈ 0.00326 µM) | about 10 fold | 0.01 (≈ 0.0326 µM) |
| COc1ccc([S+]([O-])c2cc(OC)c(OC)c(OC)c2)cc1 (stereo not drawn) [compound 2, 1,2,3-trimethoxy-5[(4-methoxyphenyl)sulfinyl]benzene] |  |  | 0.09 (≈ 0.279 µM) | 0.15 (≈ 0.465 µM) | 0.11 (≈ 0.341 µM) |  | 0.47 (≈ 1.46 µM) |
| COc1ccc(S(=O)(=O)c2cc(OC)c(OC)c(OC)c2)cc1 [compound 3, 1,2,3-trimethoxy-5[(4-methoxyphenyl)sulfonyl]benzene] |  |  | 0.75 (≈ 2.22 µM) | 3.95 (≈ 11.7 µM) | 1.53 (≈ 4.52 µM) |  | 2.61 (≈ 7.71 µM) |
